Measured values as given in ChEMBL document CHEMBL1129660, “Studies on 6-aminoquinolones: synthesis and antibacterial evaluation of 6-amino-8-methylquinolones” (J Med Chem, 1996).
≈ marks a conversion by molar mass, not a printed value.

Legend:
Assay type in all cases: functional
Escherichia coli [1] = assay: Antibacterial activity tested against Escherichia coli ATCC 8739
Procedure, shortened: (§1)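 MICs (µg/mL) determined by conventional agar dilution against a panel of eight Gram-negative and five Gram-positive reference strains.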

Escherichia coli [2] = assay: Antibacterial activity tested against Escherichia coli ISF 432; procedure, shortened: as §1
Escherichia coli [3] = assay: Inhibitory activity against gyrase supercoiling activity from Escherichia coli
Procedure, shortened: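 Inhibition of DNA gyrase supercoiling activity, by a previously described protocol with slight modifications. IC50 derived by densitometric quantification of the supercoiled DNA peak in an agarose gel.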

Enterobacter cloacae = assay: Antibacterial activity tested against Enterobacter cloacae OMNFI 174
Bacteria = assay: Geometric mean of antibacterial activity (Gram +ve bacteria) of the compound
Procedure, shortened: (§2)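 Geometric means calculated from agar-dilution MICs (µg/mL), taken separately across the five Gram-positive and the eight Gram-negative panel strains.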

[4] = Geometric mean of antibacterial activity (Gram -ve bacteria) of the compound; procedure, shortened: as §2
Klebsiella pneumoniae = assay: Antibacterial activity tested against Klebsiella pneumoniae (Klebsiella pneumoniae) ATCC 10031; procedure, shortened: as §1
Proteus vulgaris = assay: Antibacterial activity tested against Proteus vulgaris CNUR 5; procedure, shortened: as §1
Providencia stuartii = assay: Antibacterial activity tested against Providencia stuartii CNUR 5; procedure, shortened: as §1
Pseudomonas aeruginosa = assay: Antibacterial activity tested against P. ae (Pseudomonas aeruginosa) ATCC 9027; procedure, shortened: as §1
Shigella = assay: Antibacterial activity tested against Shigella enteritidis; procedure, shortened: as §1
Staphylococcus aureus [5] = assay: Antibacterial activity against Staphylococcus aureus ATCC 6538; procedure, shortened: as §1
Staphylococcus aureus [6] = assay: Antibacterial activity against Staphylococcus aureus MPR 5; procedure, shortened: as §1
Enterococcus faecalis [7] = assay: Antibacterial activity tested against Streptococcus faecalis LEP Br; procedure, shortened: as §1
[8] = tested on: Staphylococcus epidermidis; assay: Antibacterial activity tested against Staphylococcus epidermidis CPHL A2; procedure, shortened: as §1
[9] = tested on: Staphylococcus epidermidis; assay: Antibacterial activity tested against Staphylococcus epidermidis HCF Berset C; procedure, shortened: as §1
Enterococcus faecium = assay: Antibacterial activity tested against Enterococcus faecium
Enterococcus faecalis [10] = assay: Antibacterial activity tested against Enterococcus faecalis
Staphylococcus aureus [11] = assay: Antibacterial activity tested against Staphylococcus aureus Methicillin-and Ciprofloxacin resistants; Range is 2-8 ug/mL
Streptococcus pneumoniae = assay: Antibacterial activity tested against Streptococcus pneumoniae; Range is 1-2 ug/mL
Staphylococcus aureus [12] = assay: Antibacterial activity tested against Staphylococcus aureus; Range is 0.06-0.13 ug/mL

Structure (SMILES)	MIC (Escherichia coli [1]) [µg/mL]	MIC (Escherichia coli [2]) [µg/mL]	IC50 (Escherichia coli [3]) [µg/mL]	MIC (Enterobacter cloacae) [µg/mL]	Geometric mean (Bacteria)	Geometric mean [4]	MIC (Klebsiella pneumoniae) [µg/mL]	MIC (Proteus vulgaris) [µg/mL]	MIC (Providencia stuartii) [µg/mL]	MIC (Pseudomonas aeruginosa) [µg/mL]	MIC (Shigella) [µg/mL]	MIC (Staphylococcus aureus [5]) [µg/mL]	MIC (Staphylococcus aureus [6]) [µg/mL]	MIC (Enterococcus faecalis [7]) [µg/mL]	MIC [8] [µg/mL]	MIC [9] [µg/mL]	also measured
Cc1c(N2CCc3ccccc3C2)c(F)cc2c(=O)c(C(=O)O)cn(C3CC3)c12	0.06 (≈ 0.153 µM)	0.03 (≈ 0.0764 µM)	3.14 (≈ 8 µM)	4 (≈ 10.2 µM)	0.046	0.451	0.03 (≈ 0.0764 µM)	4 (≈ 10.2 µM)	2 (≈ 5.1 µM)	4 (≈ 10.2 µM)	0.25 (≈ 0.637 µM)	0.03 (≈ 0.0764 µM)	0.03 (≈ 0.0764 µM)	0.25 (≈ 0.637 µM)	0.03 (≈ 0.0764 µM)	0.03 (≈ 0.0764 µM)	–
Cc1c(N2CCN(C)CC2)c(N)cc2c(=O)c(C(=O)O)cn(C3CC3)c12	0.03 (≈ 0.0842 µM)	0.03 (≈ 0.0842 µM)	3.78 (≈ 10.6 µM)	0.125 (≈ 0.351 µM)	1	0.205	0.03 (≈ 0.0842 µM)	4 (≈ 11.2 µM)	2 (≈ 5.61 µM)	2 (≈ 5.61 µM)	0.06 (≈ 0.168 µM)	0.5 (≈ 1.4 µM)	0.5 (≈ 1.4 µM)	4 (≈ 11.2 µM)	1 (≈ 2.81 µM)	1 (≈ 2.81 µM)	–
Cc1c(N2CC(C)NC(C)C2)c(N)cc2c(=O)c(C(=O)O)cn(C3CC3)c12 (stereo not drawn)	0.06 (≈ 0.162 µM)	0.03 (≈ 0.081 µM)	–	0.5 (≈ 1.35 µM)	2	0.348	0.03 (≈ 0.081 µM)	8 (≈ 21.6 µM)	2 (≈ 5.4 µM)	2 (≈ 5.4 µM)	0.25 (≈ 0.675 µM)	1 (≈ 2.7 µM)	1 (≈ 2.7 µM)	16 (≈ 43.2 µM)	1 (≈ 2.7 µM)	2 (≈ 5.4 µM)	–
Cc1c(N2CCNC(C)C2)c(N)cc2c(=O)c(C(=O)O)cn(C3CC3)c12 (stereo not drawn)	0.125 (≈ 0.351 µM)	0.03 (≈ 0.0842 µM)	–	0.125 (≈ 0.351 µM)	1.319	0.225	0.03 (≈ 0.0842 µM)	4 (≈ 11.2 µM)	2 (≈ 5.61 µM)	1 (≈ 2.81 µM)	0.06 (≈ 0.168 µM)	1 (≈ 2.81 µM)	1 (≈ 2.81 µM)	4 (≈ 11.2 µM)	1 (≈ 2.81 µM)	1 (≈ 2.81 µM)	–
Cc1c(N2CC(C)OC(C)C2)c(N)cc2c(=O)c(C(=O)O)cn(C3CC3)c12 (stereo not drawn)	0.06 (≈ 0.162 µM)	0.03 (≈ 0.0808 µM)	–	1 (≈ 2.69 µM)	0.122	0.451	0.03 (≈ 0.0808 µM)	16 (≈ 43.1 µM)	0.5 (≈ 1.35 µM)	4 (≈ 10.8 µM)	1 (≈ 2.69 µM)	0.06 (≈ 0.162 µM)	0.06 (≈ 0.162 µM)	1 (≈ 2.69 µM)	0.06 (≈ 0.162 µM)	0.125 (≈ 0.337 µM)	–
Cc1c(N2CCSCC2)c(N)cc2c(=O)c(C(=O)O)cn(C3CC3)c12	0.25 (≈ 0.696 µM)	0.03 (≈ 0.0835 µM)	1.42 (≈ 3.95 µM)	0.25 (≈ 0.696 µM)	0.123	0.362	0.02 (≈ 0.0556 µM)	32 (≈ 89 µM)	2 (≈ 5.56 µM)	1 (≈ 2.78 µM)	0.125 (≈ 0.348 µM)	0.06 (≈ 0.167 µM)	0.06 (≈ 0.167 µM)	0.5 (≈ 1.39 µM)	0.125 (≈ 0.348 µM)	0.125 (≈ 0.348 µM)	MIC (Enterococcus faecium): 2 µg/mL (≈ 5.56 µM); MIC (Enterococcus faecalis [10]): 0.5 µg/mL (≈ 1.39 µM); MIC (Staphylococcus aureus [11]): 2 µg/mL (≈ 5.56 µM); MIC (Streptococcus pneumoniae): 1 µg/mL (≈ 2.78 µM); MIC (Staphylococcus aureus [12]): 0.06 µg/mL (≈ 0.167 µM)
Cc1c(N2CCN(C)CC2)c(N)cc2c(=O)c(C(=O)O)cn(-c3ccc(O)cc3)c12	0.125 (≈ 0.306 µM)	0.125 (≈ 0.306 µM)	–	8 (≈ 19.6 µM)	18.37	2.378	0.25 (≈ 0.612 µM)	> 128	8 (≈ 19.6 µM)	8 (≈ 19.6 µM)	4 (≈ 9.79 µM)	16 (≈ 39.2 µM)	16 (≈ 39.2 µM)	64 (≈ 157 µM)	8 (≈ 19.6 µM)	16 (≈ 39.2 µM)	–
Cc1c(N2CCN(C)CC2)c([N+](=O)[O-])cc2c(=O)c(C(=O)O)cn(C3CC3)c12	16 (≈ 41.4 µM)	4 (≈ 10.4 µM)	–	8 (≈ 20.7 µM)	4.595	13.454	16 (≈ 41.4 µM)	64 (≈ 166 µM)	32 (≈ 82.8 µM)	64 (≈ 166 µM)	1 (≈ 2.59 µM)	4 (≈ 10.4 µM)	4 (≈ 10.4 µM)	16 (≈ 41.4 µM)	2 (≈ 5.18 µM)	4 (≈ 10.4 µM)	–
Cc1c(N2CC(C)CC(C)C2)c(N)cc2c(=O)c(C(=O)O)cn(C3CC3)c12 (stereo not drawn)	0.125 (≈ 0.338 µM)	0.03 (≈ 0.0812 µM)	–	2 (≈ 5.41 µM)	0.079	0.641	0.06 (≈ 0.162 µM)	16 (≈ 43.3 µM)	0.5 (≈ 1.35 µM)	4 (≈ 10.8 µM)	2 (≈ 5.41 µM)	0.03 (≈ 0.0812 µM)	0.03 (≈ 0.0812 µM)	1 (≈ 2.71 µM)	0.06 (≈ 0.162 µM)	0.06 (≈ 0.162 µM)	–
Cc1c(N2CC3CCC2CC3)c(N)cc2c(=O)c(C(=O)O)cn(C3CC3)c12	4 (≈ 10.9 µM)	0.3 (≈ 0.816 µM)	–	4 (≈ 10.9 µM)	0.246	2.141	0.03 (≈ 0.0816 µM)	64 (≈ 174 µM)	1 (≈ 2.72 µM)	16 (≈ 43.5 µM)	3 (≈ 8.16 µM)	0.03 (≈ 0.0816 µM)	0.03 (≈ 0.0816 µM)	4 (≈ 10.9 µM)	0.25 (≈ 0.68 µM)	1 (≈ 2.72 µM)	–
